The record followed here is ChEMBL document CHEMBL3872223, “Synthetic, enzyme kinetic, and protein crystallographic studies of C-β-d-glucopyranosyl pyrroles and imidazoles reveal and explain low nanomolar inhibition of human liver glycogen phosphorylase” (Eur J Med Chem, 2016).

One may read the Ki as the dissociation constant of the complex between target and ligand, obtained from inhibition or displacement. A word on the IC50: it is the concentration needed to halve the response being measured.

SMILES strings stand for the structures. Calls of active or inactive are those of the source. The rule behind the calls is not given here.

The target of assay [1] is T1, Glycogen phosphorylase, muscle form (Oryctolagus cuniculus, UniProt P00489).
T1 sequence (P00489 whole entry): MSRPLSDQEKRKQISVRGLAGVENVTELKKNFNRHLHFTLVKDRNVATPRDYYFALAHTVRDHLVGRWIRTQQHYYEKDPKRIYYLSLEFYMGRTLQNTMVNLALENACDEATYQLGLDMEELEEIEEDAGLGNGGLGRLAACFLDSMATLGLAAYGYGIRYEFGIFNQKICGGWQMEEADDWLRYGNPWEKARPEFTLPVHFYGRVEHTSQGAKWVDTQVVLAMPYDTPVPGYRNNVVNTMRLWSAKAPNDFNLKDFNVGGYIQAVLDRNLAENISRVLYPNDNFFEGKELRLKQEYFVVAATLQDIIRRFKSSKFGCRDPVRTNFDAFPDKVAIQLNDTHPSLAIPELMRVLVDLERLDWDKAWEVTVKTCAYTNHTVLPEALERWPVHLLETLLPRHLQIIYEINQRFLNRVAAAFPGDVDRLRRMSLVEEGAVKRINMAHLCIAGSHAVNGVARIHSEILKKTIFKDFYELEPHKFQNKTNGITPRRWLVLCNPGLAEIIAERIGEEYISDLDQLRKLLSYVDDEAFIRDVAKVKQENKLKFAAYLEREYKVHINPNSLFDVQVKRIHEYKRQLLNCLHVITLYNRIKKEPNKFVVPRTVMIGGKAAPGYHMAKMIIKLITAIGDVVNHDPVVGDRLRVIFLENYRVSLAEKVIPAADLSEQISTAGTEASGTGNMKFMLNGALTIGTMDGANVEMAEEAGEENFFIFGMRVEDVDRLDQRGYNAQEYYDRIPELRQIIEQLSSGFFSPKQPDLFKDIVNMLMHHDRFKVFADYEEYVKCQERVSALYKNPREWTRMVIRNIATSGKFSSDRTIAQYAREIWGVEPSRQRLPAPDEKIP
Nature of the assay: Competitive inhibition of rabbit muscle glycogen phosphorylase-a assessed as release of inorganic phosphate using varying levels of glucose-1-phosphate and constant concentration of AMP and glycogen measured after 1 min by Dixon plot method. The essentials: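 Rabbit muscle GPa was made by phosphorylating rmGPb with a truncated catalytic γ subunit of rabbit muscle phosphorylase kinase. It was assayed in 30 mM imidazole/HCl pH 6.8 containing 60 mM KCl, 0.6 mM EDTA, 0.6 mM DTT and 0.2% w/v glycogen, with Glc-1-P and inhibitor both varied. Initial velocities were calculated from pseudo-first order rate constants.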

Assay [2] has as its target T2, Glycogen phosphorylase, liver form (Homo sapiens) (UniProt P06737).
T2 sequence (whole entry): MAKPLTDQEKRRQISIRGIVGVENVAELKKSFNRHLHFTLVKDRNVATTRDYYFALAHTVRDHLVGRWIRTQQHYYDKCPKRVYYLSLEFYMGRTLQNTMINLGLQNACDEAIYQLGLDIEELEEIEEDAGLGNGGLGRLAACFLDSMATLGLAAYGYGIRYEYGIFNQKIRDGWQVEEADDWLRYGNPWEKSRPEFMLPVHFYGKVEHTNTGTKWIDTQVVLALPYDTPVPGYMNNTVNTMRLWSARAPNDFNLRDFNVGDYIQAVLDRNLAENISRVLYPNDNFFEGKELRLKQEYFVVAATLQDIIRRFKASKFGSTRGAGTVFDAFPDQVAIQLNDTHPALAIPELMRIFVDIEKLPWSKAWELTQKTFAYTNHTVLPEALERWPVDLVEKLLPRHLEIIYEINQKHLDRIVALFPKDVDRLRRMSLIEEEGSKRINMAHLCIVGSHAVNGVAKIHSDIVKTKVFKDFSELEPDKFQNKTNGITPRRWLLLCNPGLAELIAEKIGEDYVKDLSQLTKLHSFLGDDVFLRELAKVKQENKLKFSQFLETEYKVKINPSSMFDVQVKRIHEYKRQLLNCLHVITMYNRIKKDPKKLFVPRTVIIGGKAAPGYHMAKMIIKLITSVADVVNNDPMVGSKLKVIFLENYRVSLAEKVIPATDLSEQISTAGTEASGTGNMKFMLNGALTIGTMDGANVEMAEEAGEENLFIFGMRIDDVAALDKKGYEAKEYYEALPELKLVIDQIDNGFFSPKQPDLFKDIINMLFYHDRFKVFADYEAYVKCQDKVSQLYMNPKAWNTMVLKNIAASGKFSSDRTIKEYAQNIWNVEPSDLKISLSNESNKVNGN
Kind of assay: Competitive inhibition of His6-tagged human liver glycogen phosphorylase-a expressed in Escherichia coli BL21 Gold (DE3) assessed as release of inorganic phosphate using varying levels of glucose-1-phosphate and constant concentration of AMP and glycogen measured after 1 min by Lineweaver-Burk plot method. […]

Assay [3] concerns the target T3, Glycogen phosphorylase, liver form (Homo sapiens, UniProt P06737).
T3 sequence (P06737 whole entry): T2 sequence (whole entry)
Nature of the assay: Competitive inhibition of His6-tagged human liver glycogen phosphorylase-a expressed in Escherichia coli BL21 Gold (DE3) assessed as release of inorganic phosphate using varying levels of glucose-1-phosphate and constant concentration of AMP and glycogen measured after 1 min by Dixon plot method.

In assay [4] the target is T1, Glycogen phosphorylase, muscle form. Nature of the assay: Competitive inhibition of rabbit muscle glycogen phosphorylase-b in presence of varying glucose-1-phosphate levels and AMP.
The target is the same in assay [5]. Kind of assay: Inhibition of rabbit muscle glycogen phosphorylase-b assessed as release of inorganic phosphate from glucose-1-phosphate in presence of AMP and glycogen. The method, boiled down:
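Isolated rabbit skeletal muscle GPb was assayed in 30 mM imidazole/HCl pH 6.8 with 60 mM KCl, 0.6 mM EDTA and 0.6 mM DTT. […] Initial velocities were derived from pseudo-first order rate constants.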

Consider `OC[C@H]1O[C@@H](c2nc(-c3ccc4ccccc4c3)c[nH]2)[C@H](O)[C@@H](O)[C@@H]1O`, for which the Ki came out at 0.065 µM in assay [1] and 0.026 µM in assay [3]. Besides, the inhibition entry in assay [2] is “Active”.
Take `O=C1CNC(=S)N1` [THIOHYDANTOIN]: the inhibition constant Ki in assay [4] amounted to 5.1 µM.
For `OC[C@H]1O[C@@H](c2cc3ccccc3[nH]2)[C@H](O)[C@@H](O)[C@@H]1O`, in assay [5], the IC50 was determined as 625 µM.
As for `OC[C@H]1O[C@@H](c2nc(-c3ccccc3)c[nH]2)[C@H](O)[C@@H](O)[C@@H]1O`, the inhibition constant Ki was found to be 0.226 µM in assay [1] and 0.156 µM in assay [3]. In addition, the inhibition result in assay [2] was “Active”.
Take `OC[C@H]1O[C@H](O)[C@H](O)[C@@H](O)[C@@H]1O`: the inhibitory constant (Ki) in assay [3] was 4280 µM.
